What was measured:
Assay type in all cases: functional
Mus musculus [1] = assay: In vivo euglycemic activity of the compound (administered by oral gavage) in C57/6J-ob/ob mice is measured by normalization of blood glucose levels at a dose of 25(mg/kg)
Method in brief: (§1)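 Mice bled from retro-orbital sinus into tubes with 2% sodium heparin for baseline glucose, then dosed by oral gavage once daily for 4 days in 0.25% (w/v) methylcellulose in water, no pH adjustment (0.1 mL per 20 g). Bled 24 h after fourth dose. Samples centrifuged 2 min at 10000g. Plasma glucose measured by hexokinase UV method. Results scaled to vehicle (0%) and ciglitazone 50 mg/kg (100%).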

Mus musculus [2] = assay: In vivo euglycemic activity (administered by oral gavage) in C57/6J-ob/ob mice by normalization of blood glucose levels at a dose of 10 mg/kg.; method in brief: as §1
Mus musculus [3] = assay: In vivo euglycemic activity (administered by oral gavage) in C57/6J-ob/ob mice by normalization of blood glucose levels at a dose of 0.5 mg/kg.; method in brief: as §1
Mus musculus [4] = assay: In vivo euglycemic activity (administered by oral gavage) in C57/6J-ob/ob mice measured by normalization of blood glucose levels at a dose of 5 mg/kg.
Mus musculus [5] = assay: In vivo euglycemic activity of the compound (administered by oral gavage) in C57/6J-ob/ob mice is measured by normalization of blood glucose levels at a dose of 2.5(mg/kg); method in brief: as §1
Mus musculus [6] = assay: In vivo euglycemic activity (administered by oral gavage) in C57/6J-ob/ob mice by normalization of blood glucose levels at a dose of 1 mg/kg.; method in brief: as §1
Mus musculus [7] = assay: In vivo euglycemic activity of the compound (administered by oral gavage) in C57/6J-ob/ob mice is measured by normalization of blood glucose levels at a dose of 0.25(mg/kg); method in brief: as §1

Row | SMILES | Normalization (Mus musculus [2]) | Normalization (Mus musculus [4]) | Normalization (Mus musculus [6]) | other results
1 | O=C1NC(=O)C(Cc2ccc(C(=O)/C=C/c3ccc(-c4ccccc4)cc3)cc2)S1 (stereo unspecified) | 56% |  |  | Normalization (Mus musculus [1]): 65%
2 | COc1ccccc1CCC(=O)c1ccc(CC2SC(=O)NC2=O)cc1 (stereo unspecified) | 0% |  |  | 
3 | O=C1NC(=O)C(Cc2ccc(C(=O)CCc3ccco3)cc2)S1 (stereo unspecified) | 24% |  |  | 
4 | Cc1oc(-c2ccccc2)nc1CCSc1ccc(CC2SC(=O)NC2=O)cc1 (stereo unspecified) |  |  |  | Normalization (Mus musculus [3]): 0%
5 | Cc1oc(-c2ccccc2)nc1CN(C)C(=O)c1ccc(CC2SC(=O)NC2=O)cc1 (stereo unspecified) |  | 83% |  | Normalization (Mus musculus [5]): 0%
6 | COc1ccc(CCC(=O)c2ccc(CC3SC(=O)NC3=O)cc2)cc1 (stereo unspecified) | 50% |  |  | 
7 | Cc1oc(-c2ccco2)nc1CCC(=O)c1ccc(CC2SC(=O)NC2=O)cc1 (stereo unspecified) |  |  | 61% | 
8 | Cc1ccc(-c2nc(CCC(=O)c3ccc(CC4SC(=O)NC4=O)s3)c(C)o2)cc1 (stereo unspecified) |  |  | 100% | Normalization (Mus musculus [3]): 27%
9 | Cc1nc(-c2ccccc2)c(CCC(=O)c2ccc(CC3SC(=O)NC3=O)cc2)s1 (stereo unspecified) |  | 61% |  | Normalization (Mus musculus [5]): 0%
10 | CCN(C(=O)Cc1nc(-c2ccccc2)oc1C)c1ccc(CC2SC(=O)NC2=O)cc1 (stereo unspecified) |  | 25% |  | 
11 | O=C1NC(=O)C(Cc2ccc(C(=O)/C=C/c3ccccc3C(F)(F)F)cc2)S1 (stereo unspecified) | 57% | 39% |  | 
12 | Cc1oc(-c2ccc(C(F)(F)F)cc2)nc1CCC(=O)c1ccc(/C=C2\SC(=O)NC2=O)cc1 |  |  | 58% | Normalization (Mus musculus [3]): 28%
13 | Cc1oc(-c2ccc(C(F)(F)F)cc2)nc1CCC(=O)c1ccc(CC2SC(=O)NC2=O)s1 (stereo unspecified) |  |  | 78% | Normalization (Mus musculus [3]): 27%
14 | O=C1NC(=O)C(Cc2ccc(CCCc3ccccc3)cc2)S1 (stereo unspecified) | 77% | 46% |  | Normalization (Mus musculus [1]): 73%
15 | COc1ccc(-c2nc(CCC(=O)c3ccc(/C=C4\SC(=O)NC4=O)cc3)c(C)o2)cc1 |  |  | 62% | 
16 | Cc1ccc(-c2nc(C/C=C/c3ccc(CC4SC(=O)NC4=O)s3)c(C)o2)cc1 (stereo unspecified) |  |  | 98% | Normalization (Mus musculus [3]): 73%; Normalization (Mus musculus [7]): 64%; Normalization (Mus musculus [5]): 90%
17 | O=C1NC(=O)C(Cc2ccc(C(=O)Cc3ccccc3)cc2)S1 (stereo unspecified) | 0% |  |  | 
18 | CN(C)c1ccc(/C=C/C(=O)c2ccc(CC3SC(=O)NC3=O)cc2)cc1 (stereo unspecified) | 17% |  |  | 
19 | Cc1oc(-c2ccccc2)nc1CN(C(=O)c1ccc(CC2SC(=O)NC2=O)cc1)c1ccccc1 (stereo unspecified) |  | 23% |  | 
20 | Cc1oc(-c2ccc3ccccc3c2)nc1CCC(=O)c1ccc(/C=C2\SC(=O)NC2=O)cc1 |  |  | 90% | Normalization (Mus musculus [3]): 38%
21 | Cc1oc(-c2ccccc2)nc1CN(c1ccccc1)S(=O)(=O)c1ccc(CC2SC(=O)NC2=O)cc1 (stereo unspecified) |  |  |  | Normalization (Mus musculus [5]): 32%
22 | COCc1ccc(/C=C/C(=O)c2ccc(CC3SC(=O)NC3=O)cc2)cc1 (stereo unspecified) |  |  |  | Normalization (Mus musculus [1]): 0%
23 | Cc1ccc(-c2nc(CCC(=O)c3ccc(/C=C4\SC(=O)NC4=O)cc3)c(C)o2)o1 |  |  | 76% | Normalization (Mus musculus [3]): 1%
24 | Cc1ccccc1/C=C/C(=O)c1ccc(CC2SC(=O)NC2=O)cc1 (stereo unspecified) | 21% |  |  | 

Row | SMILES | Normalization (Mus musculus [2]) | Normalization (Mus musculus [4]) | Normalization (Mus musculus [6]) | other results
25 | O=C1NC(=O)C(Cc2ccc(C(=O)/C=C/c3ccco3)cc2)S1 (stereo unspecified) | 65% |  |  | 
26 | Cc1ccc(-c2nc(CCC(=O)c3ccc(CC4SC(=O)NC4=O)s3)co2)cc1 (stereo unspecified) |  |  | 10% | Normalization (Mus musculus [5]): 0%
27 | O=C1NC(=O)C(Cc2ccc(C(=O)/C=C/c3cccc(Cl)c3)cc2)S1 (stereo unspecified) | 4% |  |  | 
28 | O=C1NC(=O)C(Cc2ccc(C(=O)CCc3csc(-c4ccccc4)n3)cc2)S1 (stereo unspecified) |  | 91% |  | Normalization (Mus musculus [5]): 48%
29 | Cc1oc(-c2ccccc2)nc1/C=C/C(=O)c1ccc(CC2SC(=O)NC2=O)cc1 (stereo unspecified) | 59% | 100% |  | 
30 | O=C1NC(=O)C(Cc2ccc(C(=O)/C=C/c3ccccc3Cl)cc2)S1 (stereo unspecified) | 44% | 65% |  | 
31 | O=C1NC(=O)C(Cc2ccc(C(=O)CCCc3ccccc3)cc2)S1 (stereo unspecified) | 26% |  |  | 
32 | O=C1NC(=O)C(Cc2ccc(C(=O)/C=C/c3ccc(OCc4ccccc4)cc3)cc2)S1 (stereo unspecified) | 57% | 64% |  | Normalization (Mus musculus [1]): 96%
33 | O=C1NC(=O)C(Cc2ccc(C(=O)/C=C/c3ccccc3)cc2)S1 (stereo unspecified) | 65% | 23% |  | Normalization (Mus musculus [1]): 99%
34 | CCc1ccc(CCC(=O)c2ccc(CC3SC(=O)NC3=O)cc2)nc1 (stereo unspecified) | 41% | 0% |  | 
35 | CCOC(=O)c1ccc(/C=C/C(=O)c2ccc(CC3SC(=O)NC3=O)cc2)cc1 (stereo unspecified) | 4% |  |  | 
36 | O=C1NC(=O)C(Cc2ccc(C(O)CCc3ccccc3)cc2)S1 (stereo unspecified) | 89% | 47% |  | 
37 | O=C1NC(=O)C(Cc2ccc(C(=O)/C=C/c3ccccc3O)cc2)S1 (stereo unspecified) |  |  |  | Normalization (Mus musculus [1]): 0%
38 | Cc1oc(-c2ccc(O)cc2)nc1CCC(=O)c1ccc(CC2SC(=O)NC2=O)cc1 (stereo unspecified) |  |  | 0% | 
39 | Cc1ccc(-c2nc(CCC(=O)c3ccc(CC4SC(=O)NC4=O)cc3)co2)cc1 (stereo unspecified) |  |  |  | Normalization (Mus musculus [3]): 0%; Normalization (Mus musculus [7]): 15%
40 | O=C1NC(=O)C(Cc2ccc(C(O)CCc3ccccn3)cc2)S1 (stereo unspecified) | 13% |  |  | 
41 | Cc1oc(-c2ccco2)nc1CCC(=O)c1ccc(/C=C2\SC(=O)NC2=O)cc1 |  |  | 55% | 
42 | Cc1cc(-c2nc(CCC(=O)c3ccc(CC4SC(=O)NC4=O)cc3)c(C)o2)cc(C)c1O (stereo unspecified) |  |  | 100% | Normalization (Mus musculus [3]): 30%
43 | O=C1NC(=O)C(Cc2ccc(C(=O)CCc3ccccc3)cc2)S1 (stereo unspecified) | 81% | 53% |  | Normalization (Mus musculus [1]): 93%
44 | Cc1oc(-c2ccc(Cl)cc2)nc1CCC(=O)c1ccc(CC2SC(=O)NC2=O)s1 (stereo unspecified) |  |  | 51% | Normalization (Mus musculus [5]): 100%
45 | Cc1oc(-c2ccccc2)nc1CN(C)S(=O)(=O)c1ccc(CC2SC(=O)NC2=O)cc1 (stereo unspecified) |  | 9% |  | 
46 | Cc1oc(-c2ccccc2)nc1CC(=O)N(C)c1ccc(CC2SC(=O)NC2=O)cc1 (stereo unspecified) |  | 9% |  | 
47 | Cc1oc(-c2ccccc2)nc1CC(=O)Nc1ccc(CC2SC(=O)NC2=O)cc1 (stereo unspecified) |  | 64% |  | Normalization (Mus musculus [5]): 16%
48 | O=C1NC(=O)C(Cc2ccc(C(=O)/C=C/c3ccc(Br)cc3)cc2)S1 (stereo unspecified) | 28% |  |  | 

Row | SMILES | Normalization (Mus musculus [2]) | Normalization (Mus musculus [4]) | Normalization (Mus musculus [6]) | other results
49 | O=C1NC(=O)C(Cc2ccc(C(=O)/C=C/c3ccccc3Cc3ccccc3)cc2)S1 (stereo unspecified) | 56% |  |  | 
50 | Cc1oc(-c2ccccc2)nc1CNC(=O)c1ccc(CC2SC(=O)NC2=O)cc1 (stereo unspecified) |  | 50% |  | Normalization (Mus musculus [5]): 49%
51 | Cc1oc(-c2ccccc2)nc1CC/C(=N\O)c1ccc(CC2SC(=O)NC2=O)cc1 (stereo unspecified) |  | 100% | 99% | Normalization (Mus musculus [3]): 0%
52 | Cc1oc(-c2ccc3ccccc3c2)nc1CCS(=O)(=O)c1ccc(CC2SC(=O)NC2=O)cc1 (stereo unspecified) |  | 0% |  | Normalization (Mus musculus [5]): 0%
53 | CO/N=C(\CCc1nc(-c2ccccc2)oc1C)c1ccc(CC2SC(=O)NC2=O)cc1 (stereo unspecified) |  | 100% | 0% | 
54 | Cc1oc(-c2ccc3ccccc3c2)nc1CCC(=O)c1ccc(CC2SC(=O)NC2=O)cc1 (stereo unspecified) |  |  | 39% | 
55 | Cc1oc(-c2ccccc2)nc1CCC(=O)c1ccc(CC2SC(=O)NC2=O)s1 (stereo unspecified) |  | 100% | 37% | Normalization (Mus musculus [5]): 99%
56 | Cc1oc(-c2ccccc2)nc1CNS(=O)(=O)c1ccc(CC2SC(=O)NC2=O)cc1 (stereo unspecified) |  | 0% |  | 
57 | O=C1NC(=O)C(Cc2ccc(C(=O)/C=C/c3nc4ccccc4s3)cc2)S1 (stereo unspecified) | 0% |  |  | 
58 | Cc1oc(-c2ccccc2)nc1CCCc1ccc(CC2SC(=O)NC2=O)cc1 (stereo unspecified) |  |  |  | Normalization (Mus musculus [3]): 37%
59 | O=C1NC(=O)C(Cc2ccc(C(=O)CCc3ccc(-c4ccccc4)cc3)cc2)S1 (stereo unspecified) | 71% | 54% |  | 
60 | Cc1oc(-c2ccccc2)nc1CCC(O)c1ccc(CC2SC(=O)NC2=O)s1 (stereo unspecified) |  | 100% | 23% | 
61 | Cc1oc(-c2ccccc2)nc1CCS(=O)(=O)c1ccc(CC2SC(=O)NC2=O)cc1 (stereo unspecified) |  | 69% | 11% | 
62 | Cc1ccc(-c2nc(CCC(=O)c3ccc(/C=C4\SC(=O)NC4=O)cc3)c(C)o2)cc1 |  |  | 0% | Normalization (Mus musculus [3]): 27%
63 | O=C1NC(=O)C(Cc2ccc(C(=O)CCc3coc(-c4ccccc4)n3)cc2)S1 (stereo unspecified) |  |  |  | Normalization (Mus musculus [3]): 30%; Normalization (Mus musculus [7]): 52%
64 | COc1ccc(/C=C/C(=O)c2ccc(CC3SC(=O)NC3=O)cc2)cc1 (stereo unspecified) | 68% | 0% |  | 
65 | O=C1NC(=O)C(Cc2ccc(C(=O)CCc3ccc(OCc4ccccc4)cc3)cc2)S1 (stereo unspecified) | 45% |  |  | 
66 | COc1ccc(-c2nc(CCC(=O)c3ccc(CC4SC(=O)NC4=O)cc3)c(C)o2)cc1 (stereo unspecified) |  |  | 95% | Normalization (Mus musculus [3]): 43%
67 | Cc1ccc(-c2nc(CCC(=O)c3ccc(/C=C4\SC(=O)NC4=O)cc3)co2)cc1 |  |  | 53% | 
68 | Cc1oc(-c2cccs2)nc1CCC(=O)c1ccc(/C=C2\SC(=O)NC2=O)cc1 |  |  | 100% | 
69 | Cc1oc(-c2cccs2)nc1CCC(=O)c1ccc(CC2SC(=O)NC2=O)cc1 (stereo unspecified) |  |  | 84% | Normalization (Mus musculus [3]): 71%; Normalization (Mus musculus [7]): 27%
70 | Cc1oc(-c2ccccc2)nc1CC/C(=N\OCc1ccccc1)c1ccc(CC2SC(=O)NC2=O)cc1 (stereo unspecified) |  | 17% |  | 
71 | O=C1NC(=O)C(Cc2ccc3c(c2)CCC(Cc2ccccc2)O3)S1 (stereo unspecified) | 70% | 48% |  | Normalization (Mus musculus [1]): 91%
72 | Cc1nc(-c2ccccc2)sc1CCC(=O)c1ccc(CC2SC(=O)NC2=O)cc1 (stereo unspecified) |  | 75% |  | Normalization (Mus musculus [5]): 33%

From ChEMBL document CHEMBL1126043, “Novel thiazolidine-2,4-diones as potent euglycemic agents” (1992)
